Results reported in ChEMBL document CHEMBL1157864, “Synthesis of some novel 2-substituted-5-[isopropylthiazole] clubbed 1,2,4-triazole and 1,3,4-oxadiazoles as potential antimicrobial and antitubercular agents” (Eur J Med Chem, 2010).
In brackets after ≈: the same amount, converted by molar mass.

Columns and labels:
Assay type in all cases: functional
Pseudomonas aeruginosa = assay: Antimicrobial activity against Pseudomonas aeruginosa ATCC 10145 after 24 hrs by broth microdilution assay; conditions: ATCC 10145, 24 h
In short: (§1)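 Broth dilution MIC. Stock is 10 mg compound in 1 mL DMSO, serially diluted in Mueller–Hinton broth for bacteria or Sabouraud liquid medium for yeasts and mould. Tubes are inoculated at 10⁵ cfu/mL and incubated at 37 °C for 24 h. Controls are medium alone and medium with DMSO at matching dilutions. MIC is the lowest concentration giving complete growth inhibition.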

Saccharomyces cerevisiae = assay: Antimicrobial activity against Saccharomyces cerevisiae ATCC 9763 after 24 hrs by broth microdilution assay; conditions: ATCC 9763, 24 h; in short: as §1
Enterococcus faecalis = assay: Antimicrobial activity against Streptococcus faecalis ATCC 14506 after 24 hrs by broth microdilution assay; conditions: ATCC 14506, 24 h; in short: as §1
Candida tropicalis = assay: Antimicrobial activity against Candida tropicalis ATCC 1369 after 24 hrs by broth microdilution assay; conditions: ATCC 1369, 24 h; in short: as §1
Bacillus subtilis = assay: Antimicrobial activity against Bacillus subtilis ATCC 60511 after 24 hrs by broth microdilution assay; conditions: ATCC 60511, 24 h; in short: as §1
Staphylococcus aureus = assay: Antimicrobial activity against Staphylococcus aureus ATCC 11632 after 24 hrs by broth microdilution assay; conditions: ATCC 11632, 24 h; in short: as §1
[1] = tested on: Mycobacterium tuberculosis; assay: Antimycobacterial activity against Mycobacterium tuberculosis H37Rv after 21 days by broth dilution assay; conditions: 504 h
In short: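 Middlebrook 7H9 broth with 10% albumin-dextrose-catalase and 0.2% glycerol; frozen culture thawed, diluted to 10⁵ cfu/mL and used as inoculum. Compounds taken up in DMSO and diluted twice in broth, 1.3% DMSO final. Incubated at 37 °C. Growth judged by eye against drug-free and inoculum-free controls and isoniazid. MIC is the lowest concentration inhibiting ≥99% of the starting population.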

Klebsiella pneumoniae = assay: Antimicrobial activity against Klebsiella pneumoniae ATCC 10031 after 24 hrs by broth microdilution assay; conditions: ATCC 10031, 24 h; in short: as §1
Aspergillus niger = assay: Antimicrobial activity against Aspergillus niger ATCC 6275 after 24 hrs by broth microdilution assay; conditions: ATCC 6275, 24 h; in short: as §1
Escherichia coli = assay: Antimicrobial activity against Escherichia coli ATCC 10536 after 24 hrs by broth microdilution assay; conditions: ATCC 10536, 24 h; in short: as §1

Structure (SMILES)	MIC (Pseudomonas aeruginosa) [µg/mL]	MIC (Saccharomyces cerevisiae) [µg/mL]	MIC (Enterococcus faecalis) [µg/mL]	MIC (Candida tropicalis) [µg/mL]	MIC (Bacillus subtilis) [µg/mL]	MIC (Staphylococcus aureus) [µg/mL]	MIC [1] [µg/mL]	MIC (Klebsiella pneumoniae) [µg/mL]	MIC (Aspergillus niger) [µg/mL]	MIC (Escherichia coli) [µg/mL]
CC(C)c1csc(-c2nnc3sc(-c4ccc(O)cc4)nn23)n1	125 (≈ 364 µM)	250 (≈ 728 µM)	125 (≈ 364 µM)	125 (≈ 364 µM)	125 (≈ 364 µM)	250 (≈ 728 µM)	62.5 (≈ 182 µM)	125 (≈ 364 µM)	125 (≈ 364 µM)	125 (≈ 364 µM)
COc1ccc(-c2nn3c(-c4nc(C(C)C)cs4)nnc3s2)cc1	31.2 (≈ 87.4 µM)	16 (≈ 44.8 µM)	16 (≈ 44.8 µM)	16 (≈ 44.8 µM)	125 (≈ 350 µM)	31.2 (≈ 87.4 µM)	31.2 (≈ 87.4 µM)	31.2 (≈ 87.4 µM)	31.2 (≈ 87.4 µM)	125 (≈ 350 µM)
CC(C)c1csc(-c2nnc(S)n2/N=C/c2ccccc2)n1	31.2 (≈ 94.9 µM)	125 (≈ 379 µM)	31.2 (≈ 94.9 µM)	62.5 (≈ 190 µM)	31.2 (≈ 94.9 µM)	250 (≈ 759 µM)	62.5 (≈ 190 µM)	31.2 (≈ 94.9 µM)	62.5 (≈ 190 µM)	62.5 (≈ 190 µM)
CC(C)c1csc(-c2nnc3sc(-c4ccccc4)nn23)n1	31.2 (≈ 95.4 µM)	125 (≈ 382 µM)	16 (≈ 48.9 µM)	125 (≈ 382 µM)	16 (≈ 48.9 µM)	125 (≈ 382 µM)	62.5 (≈ 191 µM)	125 (≈ 382 µM)	31.2 (≈ 95.4 µM)	125 (≈ 382 µM)
CC(C)c1csc(-c2nnc(S)n2/N=C/C=C/c2ccccc2)n1	16 (≈ 45 µM)	31.2 (≈ 87.9 µM)	31.2 (≈ 87.9 µM)	31.2 (≈ 87.9 µM)	8 (≈ 22.5 µM)	8 (≈ 22.5 µM)	4 (≈ 11.3 µM)	4 (≈ 11.3 µM)	125 (≈ 352 µM)	4 (≈ 11.3 µM)
CC(C)c1csc(-c2nnc(S)n2/N=C/c2ccc[nH]2)n1	62.5 (≈ 196 µM)	31.2 (≈ 98.1 µM)	31.2 (≈ 98.1 µM)	62.5 (≈ 196 µM)	62.5 (≈ 196 µM)	31.2 (≈ 98.1 µM)	31.2 (≈ 98.1 µM)	31.2 (≈ 98.1 µM)	16 (≈ 50.2 µM)	62.5 (≈ 196 µM)
COc1cc(/C=N/n2c(S)nnc2-c2nc(C(C)C)cs2)ccc1O	125 (≈ 333 µM)	250 (≈ 666 µM)	125 (≈ 333 µM)	125 (≈ 333 µM)	125 (≈ 333 µM)	250 (≈ 666 µM)	62.5 (≈ 166 µM)	125 (≈ 333 µM)	125 (≈ 333 µM)	125 (≈ 333 µM)
CC(C)c1csc(-c2nnc3sc(-c4ccc(Cl)cc4)nn23)n1	8 (≈ 22.1 µM)	31.2 (≈ 86.4 µM)	16 (≈ 44.2 µM)	31.2 (≈ 86.4 µM)	8 (≈ 22.1 µM)	8 (≈ 22.1 µM)	8 (≈ 22.1 µM)	16 (≈ 44.2 µM)	125 (≈ 345 µM)	16 (≈ 44.2 µM)
COc1ccc(/C=N/n2c(S)nnc2-c2nc(C(C)C)cs2)cc1	31.2 (≈ 86.9 µM)	62.5 (≈ 174 µM)	31.2 (≈ 86.9 µM)	62.5 (≈ 174 µM)	31.2 (≈ 86.9 µM)	31.2 (≈ 86.9 µM)	31.2 (≈ 86.9 µM)	16 (≈ 44.5 µM)	62.5 (≈ 174 µM)	31.2 (≈ 86.9 µM)
CC(C)c1csc(-c2nnc(S)n2/N=C/c2ccccc2O)n1	250 (≈ 724 µM)	125 (≈ 362 µM)	250 (≈ 724 µM)	125 (≈ 362 µM)	250 (≈ 724 µM)	250 (≈ 724 µM)	62.5 (≈ 181 µM)	250 (≈ 724 µM)	125 (≈ 362 µM)	250 (≈ 724 µM)
CC(C)c1csc(-c2nnc(S)n2-c2ccccc2)n1	31.2 (≈ 103 µM)	8 (≈ 26.5 µM)	125 (≈ 413 µM)	16 (≈ 52.9 µM)	16 (≈ 52.9 µM)	16 (≈ 52.9 µM)	31.2 (≈ 103 µM)	31.2 (≈ 103 µM)	16 (≈ 52.9 µM)	16 (≈ 52.9 µM)
CSc1nnc(-c2nc(C(C)C)cs2)n1-c1ccccc1	16 (≈ 50.6 µM)	16 (≈ 50.6 µM)	16 (≈ 50.6 µM)	16 (≈ 50.6 µM)	31.2 (≈ 98.8 µM)	16 (≈ 50.6 µM)	62.5 (≈ 198 µM)	31.2 (≈ 98.8 µM)	31.2 (≈ 98.8 µM)	62.5 (≈ 198 µM)
O=C(O)c1cn(C2CC2)c2cc(N3CCNCC3)c(F)cc2c1=O [CIPROFLOXACIN]	5 (≈ 15.1 µM)		≤ 5		≤ 1	≤ 5		≤ 1		≤ 1
OC(Cn1cncn1)(Cn1cncn1)c1ccc(F)cc1F [FLUCONAZOLE]		≤ 1		≤ 1					≤ 1	
NNC(=O)c1ccncc1 [ISONIAZID]							0.25 (≈ 1.82 µM)			
CCn1cc(C(=O)O)c(=O)c2cc(F)c(N3CCNCC3)cc21 [NORFLOXACIN]	5 (≈ 15.7 µM)		5 (≈ 15.7 µM)		≤ 1	5 (≈ 15.7 µM)		≤ 1		≤ 1
